Compound activity as filed in PubChem.
An excerpt weighted towards active compounds, which were near 6.9% of everything screened.
PostGolgi ctrl – inhibits growth of the yeast control strain. AID 738. 5% of 98,000 active. inhibition, % at 10 µM. efflux-deficient yeast background strain, growth absorbance A615, 16 h
FAK blocker – inhibitors of human focal adhesion kinase. biochemical FAK kinase activity assay. Q05397. inhibition, %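 (tested at 7 µM)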. 0.84% of 97,000 active; in the data active means inhibition above about 19%
PostGolgi yeast – growth inhibition of a yeast mutant, post-Golgi transport screen; post-Golgi transport phenotypic cell assay; inhibition, % at 10 µM; 0.9% of 98,000 active; AID 739;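 further: yeast cells grown in 1536-well plates; yeast grown about 18 h at 30C before absorbance read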
Ecoli tolC – blocks growth of E. coli BW25113 tolC mutant | 2.2% of 65,000 active | growth inhibition, % at 10 µM (by protocol) | AID 573 | OD615;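 active means growth inhibition at or above a cutoff equal to the mean over every tested compound plus 3 SD, cut at about 60% in these data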;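 further: growth measured after 20 h incubation at 37 °C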
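test system = E. coli BW25113 ΔtolC::kan bacteria | medium = LB with kanamycin 50 µg/mL | signal = OD at 615 nm | schedule = 37 °C, 20 h exposure | evaluation = % inhibition of E. coli growth | compound dosing = one dose of 10 µM final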
PTK2B oligo ant – antagonists of human Pyk2 oligomerization | 0.83% of 99,000 active | Q293 cells, Pyk2 FERM NanoBiT luminescence; hits give low values | z-score (the deposit names both 25 µM and 10 µM) | AID 1347419;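 active means Z-score of -3 or lower, scaled per plate to the spread of control and sample wells; inactive means z-score above -3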;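 further: negative z-score means lost luminescence so less FERM oligomerization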
Target sequence (Q14289 whole entry, looked up): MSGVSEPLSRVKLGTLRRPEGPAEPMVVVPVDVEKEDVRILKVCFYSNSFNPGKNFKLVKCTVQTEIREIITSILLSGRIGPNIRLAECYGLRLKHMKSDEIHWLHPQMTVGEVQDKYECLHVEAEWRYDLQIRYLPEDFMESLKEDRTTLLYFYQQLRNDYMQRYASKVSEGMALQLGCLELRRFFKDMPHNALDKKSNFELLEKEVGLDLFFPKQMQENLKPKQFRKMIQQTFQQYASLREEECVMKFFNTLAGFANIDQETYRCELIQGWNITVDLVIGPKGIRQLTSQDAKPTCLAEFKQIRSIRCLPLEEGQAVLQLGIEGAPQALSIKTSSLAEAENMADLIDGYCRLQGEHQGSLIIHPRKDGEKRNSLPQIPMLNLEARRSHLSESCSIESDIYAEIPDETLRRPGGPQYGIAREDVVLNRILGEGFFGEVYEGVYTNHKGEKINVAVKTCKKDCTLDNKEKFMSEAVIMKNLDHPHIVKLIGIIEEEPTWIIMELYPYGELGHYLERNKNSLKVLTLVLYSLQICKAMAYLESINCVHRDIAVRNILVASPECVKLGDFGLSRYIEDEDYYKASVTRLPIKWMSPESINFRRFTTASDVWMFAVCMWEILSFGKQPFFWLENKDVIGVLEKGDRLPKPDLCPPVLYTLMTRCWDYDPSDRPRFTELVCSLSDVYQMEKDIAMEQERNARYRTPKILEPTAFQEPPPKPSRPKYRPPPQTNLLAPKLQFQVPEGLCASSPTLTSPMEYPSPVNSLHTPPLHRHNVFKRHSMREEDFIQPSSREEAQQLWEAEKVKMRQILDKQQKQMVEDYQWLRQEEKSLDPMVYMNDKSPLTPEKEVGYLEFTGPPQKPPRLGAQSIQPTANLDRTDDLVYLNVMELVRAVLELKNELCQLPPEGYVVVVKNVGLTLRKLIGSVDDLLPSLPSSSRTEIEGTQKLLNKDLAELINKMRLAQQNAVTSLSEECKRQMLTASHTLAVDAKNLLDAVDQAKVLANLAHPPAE
Candida biofilm – kills Candida albicans biofilms | 0.14% of 85,000 active | C. albicans biofilm + clotrimazole, Alamar Blue | inhibition, % at 6 µM | AID 834;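 active means inhibition above 20%; inactive means inhibition below 20%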;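 further: preformed 24 hr biofilms exposed to compound for 48 hr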
Large screens that a line does not name were inactive. Unless noted, no stated cut-off is given here; in the data, active means inhibition above about 30%; inactive means the rest.

CCOC(=O)C1=C(C)N=C2SC(C)C(=O)N2C1c1ccc(OC(C)=O)c(OC)c1 (stereo unspecified)	PostGolgi ctrl 47 (no result: Candida biofilm)
CN1CCN(Cc2cc(COCc3ccccc3)c3cccnc3c2O)CC1	none
Cn1c(N)c(S(=O)(=O)c2ccc(Br)cc2)c2nc3ccccc3nc21	none (no result: FAK blocker)
CN1CC(c2ccc(C#N)cc2)C2(COc3ccccc3C2=O)C12C(=O)Nc1ccccc12 (stereo unspecified)	PostGolgi ctrl 31 (no result: Ecoli tolC, Candida biofilm)
Oc1ccc(Cl)cc1CNc1ccc(Br)cn1	PostGolgi ctrl 48
Cc1csc2c(C#N)c(=O)c3c(n12)CCC3	none
O=S(=O)(c1ccccc1)N1CCN(S(=O)(=O)N2CCCCC2)CC1	none (no result: Ecoli tolC)
C[n+]1cn(CC(O)COCc2ccccc2)c2ccccc21 (stereo unspecified)	none (no result: Ecoli tolC, Candida biofilm)
CCNc1ccc2noc3c2c1C(=O)c1ccccc1-3	FAK blocker 49 (no result: PostGolgi ctrl, PostGolgi yeast, Ecoli tolC)
Cc1cccc(N(C)C(=O)c2cc3cc4ccc(C)cc4nc3o2)c1	Ecoli tolC 96
COc1ccc(N(C(=O)c2ccco2)S(=O)(=O)c2cc(Cl)c(Cl)cc2Cl)cc1	PostGolgi ctrl 31 (no result: Ecoli tolC)
O=c1cc(-c2c(F)c(F)c(F)c(F)c2F)oc2c(F)c(F)c(F)c(F)c12	PostGolgi ctrl 64, PostGolgi yeast 54 (no result: FAK blocker, PTK2B oligo ant)
CCOC(=O)C1CCN(c2ncnc3c2[nH]c2cccc(OC)c23)CC1	none
CN(c1cccc(NC(=O)c2ccc(Cl)c(S(=O)(=O)Nc3ccccc3)c2)c1)S(C)(=O)=O	PTK2B oligo ant -3.9 (no result: Ecoli tolC, Candida biofilm)
COC(=O)c1ccc(Cc2ccc(C(=O)OC)o2)o1	PostGolgi ctrl 36 (no result: Candida biofilm)
CCOC(=O)COc1ccccc1C1Nc2ccccc2C(=O)N1c1cccc(Cl)c1 (stereo unspecified)	PostGolgi yeast 44 (no result: Ecoli tolC, Candida biofilm)
Cc1ccc(S(=O)(=O)N2CCCSCC2)cc1	none
CCOC(=O)C1=NNC2C(=O)N(CC)C(=O)C12 (stereo unspecified)	none (no result: Ecoli tolC)
O=C(NC(=S)Nc1ccc(Cl)cn1)c1cccs1	none (no result: Ecoli tolC, Candida biofilm)
COc1ccc(-n2c(C)c3c(OC)cccc(=O)c3c2C)cc1	PostGolgi ctrl 34 (no result: Ecoli tolC, Candida biofilm)
CC(=O)Nc1ccc(-c2nnc(SCC(=O)NCc3ccco3)n2C)cc1	PostGolgi ctrl 33 (no result: Ecoli tolC)
O=C(CCS(=O)(=O)c1cccc2nsnc12)NCc1ccccc1	none
Cc1ccc(Nc2nc3ccccc3nc2-n2nc(C)cc2C)cc1	none (no result: Ecoli tolC, PTK2B oligo ant)
O=C(Cn1nnc(-c2ccccc2NC(=O)c2cccs2)n1)Nc1ccccc1	none (no result: Ecoli tolC)
N=c1c2c(-c3ccccc3)c(-c3ccccc3)oc2ncn1CCN1CCOCC1	PostGolgi ctrl 71.9
O=C1c2ccccc2C(=O)N1Cc1nc2ccccc2o1	none
COC(=O)C1=C(C)N=C2SC(C)C(=O)N2C1c1cccc(F)c1 (stereo unspecified)	PTK2B oligo ant -3.6
Cc1nnc(SCC(=O)Nc2nsc(-c3ccc(C(C)(C)C)cc3)n2)s1	PostGolgi ctrl 62 (no result: Ecoli tolC, PTK2B oligo ant)
CCOc1nc(-c2ccccc2)ccc1-c1noc(-c2cccnc2)n1	none (no result: PostGolgi ctrl, FAK blocker, PostGolgi yeast, PTK2B oligo ant, Candida biofilm)
COC(=O)CSc1ccccc1C(=O)OC	none
CCc1nc(SCCO)c2oc3ccccc3c2n1	none
COc1cccc(=O)c2c(C)oc(C)c12	none
Cc1ccc(S(=O)(=O)n2nc(C)c(Br)c2C)c(C)c1C	PostGolgi ctrl 48 (no result: Candida biofilm)
COc1ccccc1NC(=O)C(CC(C)C)NC(=O)C1CCCCC1 (stereo unspecified)	none (no result: Ecoli tolC, Candida biofilm)
CN(C)S(=O)(=O)c1ccc(Nc2ccc(-c3ccc4c(c3)OCCO4)nn2)cc1	none (no result: Ecoli tolC)
CN1/C(=C/C(=O)c2cccs2)Sc2ccccc21	none (no result: Ecoli tolC)
COc1ccc(-c2cc(-c3ccc(OC)c(OC)c3)n[nH]2)c(O)c1	none (no result: Ecoli tolC)
Cc1ccc2nc(NC(=O)C3CCCN(S(=O)(=O)c4cnc[nH]4)C3)sc2c1 (stereo unspecified)	none (no result: PTK2B oligo ant)
